Data published in ChEMBL document CHEMBL1122279, “Importance of C-6 chirality in conferring irreversible opioid antagonism to naltrexone-derived affinity labels” (J Med Chem, 1983).

How the values were obtained:
Cavia porcellus [1] = species on record: Cavia porcellus; assay: Irreversible antagonism to morphine was evaluated after 30 min incubation of GPI with the compound at 200 nM conc.; type: functional
Summary of the method: (§1)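 Guinea pig ileal longitudinal muscle was incubated with compound at the stated concentrations for 30 min, then washed 20 times. […] Result is the agonist IC50 after treatment divided by the control agonist IC50 in the same preparation.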

Cavia porcellus [2] = species on record: Cavia porcellus; assay: Irreversible antagonism to morphine was evaluated after 30 min incubation of GPI with the compound at 20 nM conc.; type: functional; summary of the method: as §1
Cavia porcellus [3] = species on record: Cavia porcellus; assay: Irreversible antagonism to nalorphine was evaluated after 30 min incubation of GPI with the compound at 20 nM conc.; type: functional; summary of the method: as §1
Cavia porcellus [4] = species on record: Cavia porcellus; assay: Irreversible antagonism to nalorphine was evaluated after 30 min incubation of GPI with the compound at 200 nM conc.; type: functional; summary of the method: as §1
Cavia porcellus [5] = species on record: Cavia porcellus; assay: Agonistic potency on the guinea pig ileal longitudinal muscle (GPI) relative to morphine.; type: functional, Muscle tissue
Summary of the method: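 Isolated guinea pig ileal longitudinal muscle was prepared by the Rang method. […] Only inhibition of contraction greater than 80% was counted.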

Mus musculus [6] = species on record: Mus musculus; assay: Antagonist potency relative to morphine at 20 nM concentration; type: functional
Summary of the method: (§2)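 Mouse vas deferens (Henderson method) was pretreated with compound for 30 min, then washed 20 times. […] Result is the agonist IC50 after treatment divided by the control IC50 in the same tissue. Where the agonist fell short of a full (>70%) response, an IC30 ratio was estimated from the plotted curves.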

Cavia porcellus [7] = species on record: Cavia porcellus; assay: Irreversible antagonism to ethylketazocine (EK) was evaluated after 30 min incubation of GPI with the compound at 20 nM conc.; type: functional; summary of the method: as §1
Mus musculus [8] = species on record: Mus musculus; assay: Antagonist potency relative to morphine at 200 nM concentration; type: functional; summary of the method: as §2
Mus musculus [9] = species on record: Mus musculus; assay: Antagonist potency relative to DADLE at 20 nM concentration; type: functional; summary of the method: as §2
Mus musculus [10] = species on record: Mus musculus; assay: Percent of maximum inhibition of contraction of mouse vas deferens (MVD); type: functional
Cavia porcellus [11] = species on record: Cavia porcellus; assay: Irreversible antagonism to ethylketazocine (EK) was evaluated after 30 min incubation of GPI with the compound at 500 nM conc.; type: functional; summary of the method: as §1
Mus musculus [12] = species on record: Mus musculus; assay: (§3) Agonist activity measured on mouse vas deferens (MVD); type: functional
Mus musculus [13] = species on record: Mus musculus; assay: Antagonist potency relative to DADLE at 200 nM concentration; type: functional; summary of the method: as §2
Cavia porcellus [14] = species on record: Cavia porcellus; assay: Irreversible antagonism to morphine was evaluated after 30 min incubation of GPI with the compound at 500 nM conc.; type: functional; summary of the method: as §1
Cavia porcellus [15] = species on record: Cavia porcellus; assay: Irreversible antagonistic potency in guinea pig ileal longitudinal muscle (GPI); type: functional; conditions: Muscle tissue
Cavia porcellus [16] = species on record: Cavia porcellus; assay: Irreversible antagonism to ethylketazocine (EK) was evaluated after 30 min incubation of GPI with the compound at 1000 nM conc.; type: functional; summary of the method: as §1
Cavia porcellus [17] = species on record: Cavia porcellus; assay: Irreversible antagonism to morphine was evaluated after 30 min incubation of GPI with the compound at 1000 nM conc.; type: functional; summary of the method: as §1
Cavia porcellus [18] = species on record: Cavia porcellus; assay: Agonistic activity on the guinea pig ileal longitudinal muscle (GPI) relative to morphine at a dose of 1 uM; type: functional, Muscle tissue
Mus musculus [19] = species on record: Mus musculus; assay: Irreversible antagonistic potency in mouse vas deferens (MVD); type: functional
Summary of the method: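 Mouse vas deferens (Henderson method) was pretreated with compound for 30 min, then washed 20 times. Where the agonist fell short of a full (>70%) response, an IC30 ratio was estimated from the plotted curves.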

Mus musculus [20] = species on record: Mus musculus; assay: Antagonist potency relative to DADLE at 100 nM concentration; type: functional; summary of the method: as §2
Cavia porcellus [21] = species on record: Cavia porcellus; assay: Irreversible antagonism to ethylketazocine (EK) was evaluated after 30 min incubation of GPI with the compound at 200 nM conc.; type: functional; summary of the method: as §1
Mus musculus [22] = species on record: Mus musculus; assay: Antagonist potency relative to morphine at 100 nM concentration; type: functional; summary of the method: as §2
Mus musculus [23] = species on record: Mus musculus; assay: as §3; type: functional, organism-based

SMILES	IC50 ratio (Cavia porcellus [1])	IC50 ratio (Cavia porcellus [2])	IC50 ratio (Cavia porcellus [3])	IC50 ratio (Cavia porcellus [4])	IC50 ratio (Cavia porcellus [5])	IC50 ratio (Mus musculus [8])	IC50 ratio (Mus musculus [13])	other results
COC(=O)/C=C\C(=O)N[C@H]1CC[C@@]2(O)C3Cc4ccc(O)c5c4C2(CCN3CC2CC2)[C@H]1O5 (stereo partly specified)	1.1	0.95	0.49	0.98	0.8	–	–	–
Oc1ccc2c3c1O[C@H]1[C@@H](N=C=S)CC[C@@]4(O)C(C2)N(CC2CC2)CCC314 (stereo partly specified)	2.4	2.1	–	1.2	9.6	10.7	6.6	IC50 ratio (Mus musculus [6]): 3.1; IC50 ratio (Cavia porcellus [7]): 0.8; IC50 ratio (Mus musculus [9]): 1.2; max inhibition (Mus musculus [10]): 45%; IC50 ratio (Cavia porcellus [11]): 1.4; IC30 (Mus musculus [12]): 100 nM; IC50 ratio (Cavia porcellus [14]): 2.3
COC(=O)/C=C\C(=O)N[C@@H]1CC[C@@]2(O)C3Cc4ccc(O)c5c4C2(CCN3CC2CC2)[C@H]1O5 (stereo partly specified)	0.63	1.5	1	0.6	1.1	–	–	–
CCOc1ccc2c(c1)C1(C)CCN(CC3CC3)C(C2=O)C1C (stereo unspecified) [ETHYLKETAZOCINE]	–	–	–	–	–	–	–	IC50 (Cavia porcellus [15]): 0.973 nM
CCC(=O)N[C@H]1CCC2(O)C3Cc4ccc(O)c5c4C2(CCN3CC2CC2)[C@H]1O5 (stereo partly specified)	1	1.1	0.7	0.9	2.9	–	–	–
CCC(=O)N[C@@H]1CCC2(O)C3Cc4ccc(O)c5c4C2(CCN3CC2CC2)[C@H]1O5 (stereo partly specified)	1.5	1.3	1	0.85	0.81	–	–	–
C=CC(=O)N[C@@H]1CCC2(O)C3Cc4ccc(O)c5c4C2(CCN3CC2CC2)[C@H]1O5 (stereo partly specified)	4.2	1.9	1.1	1.4	–	–	–	IC50 ratio (Cavia porcellus [16]): 1.5; IC50 ratio (Cavia porcellus [17]): 2.9; max inhibition (Cavia porcellus [18]): 40%
CC(C)C[C@@H](NC(=O)[C@H](Cc1ccccc1)NC(=O)CNC(=O)[C@@H](C)NC(=O)[C@@H](N)Cc1ccc(O)cc1)C(=O)O [DADLE]	–	–	–	–	–	–	–	IC50 (Mus musculus [19]): 0.357 nM
Oc1ccc2c3c1O[C@H]1[C@H](N=C=S)CC[C@@]4(O)C(C2)N(CC2CC2)CCC314 (stereo partly specified)	14.9	6.9	1.5	1.4	1.9	120	6.9	IC50 ratio (Mus musculus [6]): 13.8; IC50 ratio (Mus musculus [9]): 1.8; max inhibition (Mus musculus [10]): 43%; IC30 (Mus musculus [12]): 100 nM
COC(=O)/C=C/C(=O)N[C@@H]1CC[C@@]2(O)[C@H]3Cc4ccc(O)c5c4[C@@]2(CCN3CC2CC2)[C@H]1O5	–	6	–	–	5	10.6	1.1	IC50 ratio (Mus musculus [20]): 1.8; IC50 ratio (Cavia porcellus [7]): 1; IC50 ratio (Cavia porcellus [16]): 1.3; IC50 ratio (Cavia porcellus [17]): 18.8; IC50 ratio (Cavia porcellus [21]): 1.2; IC50 ratio (Mus musculus [22]): 3.9
COC(=O)/C=C/C(=O)N[C@H]1CC[C@@]2(O)[C@H]3Cc4ccc(O)c5c4[C@@]2(CCN3CC2CC2)[C@H]1O5	0.87	1.2	0.92	–	7.3	0.52	0.37	IC50 ratio (Cavia porcellus [21]): 0.86; max inhibition (Mus musculus [10]): 60%; IC30 (Mus musculus [12]): 80 nM
O=C(CI)N[C@H]1CCC2(O)C3Cc4ccc(O)c5c4C2(CCN3CC2CC2)[C@H]1O5 (stereo partly specified)	1.1	0.97	1.2	0.87	0.49	2.5	1.2	max inhibition (Mus musculus [10]): 60%; IC30 (Mus musculus [12]): 200 nM
O=C(CI)N[C@@H]1CCC2(O)C3Cc4ccc(O)c5c4C2(CCN3CC2CC2)[C@H]1O5 (stereo partly specified)	2.1	2.4	1.2	1.2	–	20	1.8	IC50 ratio (Cavia porcellus [16]): 0.7; IC50 (Mus musculus [23]): > 1000 nM; max inhibition (Cavia porcellus [18]): 55%
C=CCN1CC[C@]23c4c5ccc(O)c4O[C@H]2[C@@H](O)C=C[C@H]3[C@H]1C5 [NALORPHINE]	–	–	–	–	–	–	–	IC50 (Cavia porcellus [15]): 51.3 nM
C=CC(=O)N[C@H]1CCC2(O)C3Cc4ccc(O)c5c4C2(CCN3CC2CC2)[C@H]1O5 (stereo partly specified)	1.2	1.2	0.78	0.8	1.5	–	–	–
